Measured values from ChEMBL document CHEMBL4041471, “neo-Clerodane Diterpenoids and Other Constituents of Salvia filipes” (J Nat Prod, 2016).
Active and inactive are the calls of the source.

Tests used:
Format in all cases: functional, cell-based
[1] = system: K562; assay: Cytotoxicity against human K562 cells at 20 to 25 uM measured after 48 hrs by SRB assay
How it was run: (§1)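 SRB screen in human cancer lines (U-251 glioblastoma, PC-3 prostate, K562 leukemia, HCT-15 colorectal, MCF-7 breast, SKLU-1 lung). 5000−7500 cells per well were preincubated 24 h at 37 °C, 5% CO2, then exposed to compound (20.0 or 25.0 μM) for 48 h. Cells were fixed and stained with sulforhodamine B, and absorbance was read at 515 nm.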

[2] = system: HCT-15; assay: Cytotoxicity against human HCT15 cells at 20 to 25 uM measured after 48 hrs by SRB assay; how it was run: as §1
[3] = system: SK-LU-1; assay: Cytotoxicity against human SKLU1 cells at 20 to 25 uM measured after 48 hrs by SRB assay; how it was run: as §1
[4] = system: MCF7; assay: Cytotoxicity against human MCF7 cells at 20 to 25 uM measured after 48 hrs by SRB assay; how it was run: as §1
[5] = system: U-251; assay: Cytotoxicity against human U251 cells at 20 to 25 uM measured after 48 hrs by SRB assay; how it was run: as §1
[6] = system: PC-3; assay: Cytotoxicity against human PC3 cells at 20 to 25 uM measured after 48 hrs by SRB assay; how it was run: as §1

Measured: Activity

C[C@@H]1[C@H]2C[C@@]34COC(=O)[C@@H]3CC=C[C@H]4[C@@]13C[C@H](c1ccoc1)O[C@H]3O2
inactive: all assays above

C[C@@H]1[C@H]2C[C@@]34COC(=O)[C@H]3CC=C[C@H]4[C@@]13C[C@H](c1ccoc1)O[C@H]3O2
inactive: all assays above

COC1C=C([C@H]2C[C@]34[C@@H](O2)O[C@H](C[C@@]25COC(=O)[C@@H]2CC=C[C@H]53)[C@H]4C)C(=O)O1 (mixture of isomers)
inactive: all assays above

C[C@@H]1[C@H]2C[C@@]34COC(=O)[C@@H]3CC=C[C@H]4[C@@]13C[C@H](C1=CC(O)OC1=O)O[C@H]3O2 (stereo not given in full)
inactive: all assays above

C[C@@]12C[C@@]3(c4ccoc4)O[C@@]14CCC=C1C(=O)OC[C@]14CC[C@]2(C)O3
inactive: all assays above

C[C@@H]1[C@@H](C)O[C@@H]2O[C@@H](c3ccoc3)C[C@@]21c1cccc2c1COC2=O
inactive: all assays above

C[C@@H]1[C@H]2C[C@@]34COC(=O)[C@H]3CC=C[C@H]4[C@@]13C[C@H](C1=CC(O)OC1=O)O[C@H]3O2 (stereo not given in full)
inactive: all assays above

C[C@@H]1[C@H]2C[C@@]34COC(=O)[C@H]3CC=C[C@H]4[C@@]13C[C@H](C1=CC(=O)OC1O)O[C@H]3O2 (stereo not given in full)
inactive: all assays above

C[C@@H]1[C@H]2C[C@@]34COC(=O)[C@@H]3CC=C[C@H]4[C@@]13C[C@H](C1=CC(=O)OC1O)O[C@H]3O2 (stereo not given in full)
inactive: all assays above

COc1ccc(-c2cc(=O)c3c(O)c(OC)c(OC)cc3o2)cc1O
inactive: all assays above
